Reference: ChEMBL document CHEMBL1649396, “Synthesis, biological evaluation of chrysin derivatives as potential immunosuppressive agents” (Eur J Med Chem, 2011)

What was measured:
[1] = Cytotoxicity against BALB/c mouse T cells after 48 hrs by MTT assay; type: cell-based, T-cell
Method in brief: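 Lymph node cells from female BALB/c mice, 6-8 weeks old and specific-pathogen-free, plated at 5 × 10⁵ cells/well with graded compound for 48 h. Medium was RPMI 1640 with 10% fetal calf serum and penicillin/streptomycin, at 37 °C under 5% CO₂. MTT (4 mg/mL in PBS) was added 4 h before the end. Formazan was dissolved in DMSO and read at OD540. CC50 is the concentration reducing viability to 50%.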

[2] = tested on: T-cell; assay: Selectivity index, ratio of CC50 for BALB/c mouse T cells to IC50 for immunosuppressive activity in BALB/c mouse T cells; type: functional
[3] = Immunosuppressive activity in BALB/c mouse T cells assessed as inhibition of anti-CD3/anti-CD28-stimulated cell proliferation after 72 hrs by MTT assay; type: functional, cell-based
Method in brief: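 Female BALB/c mouse lymph node cells, 5 × 10⁵/well, stimulated with anti-CD3/anti-CD28 alongside graded compound for 72 h. MTT (4 mg/mL in PBS) was added 4 h before harvest. Formazan was dissolved in DMSO and read at 540 nm.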

[4] = tested on: KB; assay: Cytotoxicity against human KB cells after 48 hrs by MTT assay; type: functional, cell-based
Method in brief: (§1)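 Cells seeded at 5 × 10⁵ per well and exposed to a range of compound concentrations for 48 h. MTT (4 mg/mL in PBS) added 4 h before end of incubation. Medium replaced by DMSO to dissolve formazan, absorbance read at 540 nm. Value reported as IC₅₀.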

[5] = tested on: HepG2; assay: Cytotoxicity against human HepG2 cells after 48 hrs by MTT assay; type: functional, cell-based; conditions: HepG2, 48 h; method in brief: as §1
[6] = Cytotoxicity against human L02 cells after 48 hrs by MTT assay; type: cell-based; conditions: L02, 48 h; method in brief: as §1
[7] = tested on: K562; assay: Cytotoxicity against human K562 cells after 48 hrs by MTT assay; type: functional, cell-based; conditions: K562, 48 h; method in brief: as §1
[8] = Toxicity in po dosed BALB/c mouse; type: organism-based; conditions: in vivo
Method in brief: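 Acute oral toxicity in female SPF BALB/c mice, 6–8 weeks old, by OECD 425 up-and-down procedure. Food withheld 3–4 h before and 1–2 h after dosing. Animals dosed one at a time at 24 h intervals, dose raised after survival and lowered after death, four more dosed after reversal. 35 animals in total. LD₅₀ estimated by maximum likelihood with AOT425StatPgm.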

[9] = tested on: T-cell; assay: Immunosuppressive activity in anti-CD3/anti-CD28-stimulated BALB/c mouse T cells assessed as non-viable necrotic cells at 4 uM after 48 hrs by FACS analysis; type: functional
Method in brief: (§2)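 Lymph node cells isolated from naive BALB/c mice, cultured with anti-CD3/anti-CD28 plus compound at 1, 2, 4 or 8 µM for 48 h. Cells were stained with Annexin V-FITC and propidium iodide and analysed by flow cytometry to give apoptotic, necrotic and viable fractions.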

[10] = tested on: T-cell; assay: Immunosuppressive activity in anti-CD3/anti-CD28-stimulated BALB/c mouse T cells assessed as non-viable necrotic cells at 8 uM after 48 hrs by FACS analysis; type: functional; method in brief: as §2
[11] = tested on: T-cell; assay: Immunosuppressive activity in anti-CD3/anti-CD28-stimulated BALB/c mouse T cells assessed as non-viable necrotic cells at 1 uM after 48 hrs by FACS analysis; type: functional; method in brief: as §2
[12] = tested on: T-cell; assay: Immunosuppressive activity in anti-CD3/anti-CD28-stimulated BALB/c mouse T cells assessed as late apoptotic cells at 4 uM after 48 hrs by FACS analysis; type: functional; method in brief: as §2
[13] = tested on: T-cell; assay: Immunosuppressive activity in anti-CD3/anti-CD28-stimulated BALB/c mouse T cells assessed as viable cells at 2 uM after 48 hrs by FACS analysis; type: functional; conditions: read-out: Activity; method in brief: as §2
[14] = tested on: T-cell; assay: Immunosuppressive activity in anti-CD3/anti-CD28-stimulated BALB/c mouse T cells assessed as non-viable necrotic cells at 2 uM after 48 hrs by FACS analysis; type: functional; method in brief: as §2
[15] = tested on: T-cell; assay: Immunosuppressive activity in anti-CD3/anti-CD28-stimulated BALB/c mouse T cells assessed as early apoptotic cells at 2 uM after 48 hrs by FACS analysis; type: functional; method in brief: as §2
[16] = tested on: T-cell; assay: Immunosuppressive activity in anti-CD3/anti-CD28-stimulated BALB/c mouse T cells assessed as viable cells at 1 uM after 48 hrs by FACS analysis; type: functional; conditions: read-out: Activity; method in brief: as §2
[17] = tested on: T-cell; assay: Immunosuppressive activity in anti-CD3/anti-CD28-stimulated BALB/c mouse T cells assessed as early apoptotic cells at 1 uM after 48 hrs by FACS analysis; type: functional; method in brief: as §2
[18] = tested on: T-cell; assay: Immunosuppressive activity in anti-CD3/anti-CD28-stimulated BALB/c mouse T cells assessed as late apoptotic cells at 1 uM after 48 hrs by FACS analysis; type: functional; method in brief: as §2
[19] = tested on: T-cell; assay: Immunosuppressive activity in anti-CD3/anti-CD28-stimulated BALB/c mouse T cells assessed as early apoptotic cells at 8 uM after 48 hrs by FACS analysis; type: functional; method in brief: as §2
[20] = tested on: T-cell; assay: Immunosuppressive activity in anti-CD3/anti-CD28-stimulated BALB/c mouse T cells assessed as early apoptotic cells at 4 uM after 48 hrs by FACS analysis; type: functional; method in brief: as §2
[21] = tested on: T-cell; assay: Immunosuppressive activity in anti-CD3/anti-CD28-stimulated BALB/c mouse T cells assessed as late apoptotic cells at 8 uM after 48 hrs by FACS analysis; type: functional; method in brief: as §2
[22] = tested on: T-cell; assay: Immunosuppressive activity in anti-CD3/anti-CD28-stimulated BALB/c mouse T cells assessed as late apoptotic cells at 2 uM after 48 hrs by FACS analysis; type: functional; method in brief: as §2
[23] = tested on: T-cell; assay: Immunosuppressive activity in anti-CD3/anti-CD28-stimulated BALB/c mouse T cells assessed as viable cells at 8 uM after 48 hrs by FACS analysis; type: functional; conditions: read-out: Activity; method in brief: as §2
[24] = tested on: T-cell; assay: Immunosuppressive activity in anti-CD3/anti-CD28-stimulated BALB/c mouse T cells assessed as induction of apoptosis after 48 hrs by FACS analysis; type: functional, cell-based; method in brief: as §2
[25] = tested on: T-cell; assay: Immunosuppressive activity in anti-CD3/anti-CD28-stimulated BALB/c mouse T cells assessed as viable cells at 4 uM after 48 hrs by FACS analysis; type: functional; conditions: read-out: Activity; method in brief: as §2

Structure (SMILES): O=C(COc1cc(O)c2c(=O)cc(-c3ccccc3)oc2c1)Oc1cc(Cl)cc(Cl)c1C(=O)O
- CC50 at 48 h [1]: 345 µM
- Ratio CC50/IC50 [2]: 7.92
- IC50 [3]: 43.6 µM

Structure (SMILES): O=C(COc1cc(O)c2c(=O)cc(-c3ccccc3)oc2c1)Oc1cccc(Br)c1C(=O)O
- CC50 at 48 h [1]: 388 µM
- Ratio CC50/IC50 [2]: 9.28
- IC50 [3]: 41.7 µM

Structure (SMILES): COC(=O)c1cc(F)ccc1OC(=O)COc1cc(O)c2c(=O)cc(-c3ccccc3)oc2c1
- CC50 at 48 h [1]: 389 µM
- Ratio CC50/IC50 [2]: 50.08
- IC50 [3]: 6.82 µM

Structure (SMILES): O=C(COc1cc(O)c2c(=O)cc(-c3ccccc3)oc2c1)Oc1cc(Br)cc(Br)c1C(=O)O
- CC50 at 48 h [1]: 398 µM
- Ratio CC50/IC50 [2]: 8.69
- IC50 [3]: 45.7 µM

Structure (SMILES): O=C(COc1cc(O)c2c(=O)cc(-c3ccccc3)oc2c1)Oc1c(Cl)cccc1C(=O)O
- CC50 at 48 h [1]: 366 µM
- Ratio CC50/IC50 [2]: 9.45
- IC50 [3]: 38.7 µM

Structure (SMILES): COC(=O)c1ccc(Cl)cc1OC(=O)COc1cc(O)c2c(=O)cc(-c3ccccc3)oc2c1
- CC50 at 48 h [1]: 265 µM
- Ratio CC50/IC50 [2]: 21.43
- IC50 [3]: 12.4 µM

Structure (SMILES): Cc1cccc(C(=O)O)c1OC(=O)COc1cc(O)c2c(=O)cc(-c3ccccc3)oc2c1
- CC50 at 48 h [1]: 299 µM
- Ratio CC50/IC50 [2]: 7.65
- IC50 [3]: 39.1 µM

Structure (SMILES): O=c1cc(-c2ccccc2)oc2cc(O)cc(O)c12 [CHRYSIN]
- CC50 at 48 h [1]: 428 µM
- Ratio CC50/IC50 [2]: 9.7
- IC50 [3]: 44.2 µM

Structure (SMILES): COC(=O)c1ccc(Br)cc1OC(=O)COc1cc(O)c2c(=O)cc(-c3ccccc3)oc2c1
- CC50 at 48 h [1]: 326 µM
- Ratio CC50/IC50 [2]: 18.54
- IC50 [3]: 17.6 µM

Structure (SMILES): O=C(COc1cc(O)c2c(=O)cc(-c3ccccc3)oc2c1)Oc1cccc(Cl)c1C(=O)O
- CC50 at 48 h [1]: 366 µM
- Ratio CC50/IC50 [2]: 9.39
- IC50 [3]: 38.9 µM

Structure (SMILES): O=C(COc1cc(O)c2c(=O)cc(-c3ccccc3)oc2c1)Oc1cccc(O)c1C(=O)O
- CC50 at 48 h [1]: 338 µM
- Ratio CC50/IC50 [2]: 8.83
- IC50 [3]: 38.2 µM

Structure (SMILES): Cc1cccc(OC(=O)COc2cc(O)c3c(=O)cc(-c4ccccc4)oc3c2)c1C(=O)O
- CC50 at 48 h [1]: 298 µM
- Ratio CC50/IC50 [2]: 8.02
- IC50 [3]: 37.2 µM

Structure (SMILES): COC(=O)c1cc(Cl)ccc1OC(=O)COc1cc(O)c2c(=O)cc(-c3ccccc3)oc2c1
- CC50 at 48 h [1]: > 436 µM
- Ratio CC50/IC50 [2]: >116.57
- IC50 [3]: 3.74 µM

Structure (SMILES): COC(=O)c1ccc(C)cc1OC(=O)COc1cc(O)c2c(=O)cc(-c3ccccc3)oc2c1
- CC50 at 48 h [1]: 250 µM
- Ratio CC50/IC50 [2]: 8.04
- IC50 [3]: 31.1 µM

Structure (SMILES): O=c1[nH]cc(F)c(=O)[nH]1 [FLUOROURACIL]
- IC50 [4]: 2.16 µM
- IC50 [5]: 2.78 µM
- IC50 [6]: 56 µM
- IC50 [7]: 38 µM

Structure (SMILES): COC(=O)c1cccc(OC)c1OC(=O)COc1cc(O)c2c(=O)cc(-c3ccccc3)oc2c1
- CC50 at 48 h [1]: 196 µM
- Ratio CC50/IC50 [2]: 5.34
- IC50 [3]: 36.8 µM

Structure (SMILES): COC(=O)c1cc(Br)ccc1OC(=O)COc1cc(O)c2c(=O)cc(-c3ccccc3)oc2c1
- LD50 [8]: 738 mg/kg
- Activity [9]: 3.69%
- Activity [10]: 7.41%
- Activity [11]: 3.56%
- Activity [12]: 38.7%
- IC50 [4]: 0.79 µM
- viability at 2 µM [13]: 64.2%
- IC50 [5]: 0.61 µM
- CC50 at 48 h [1]: > 450 µM
- IC50 [6]: 274 µM
- Activity [14]: 3.61%
- Activity [15]: 2.12%
- Ratio CC50/IC50 [2]: >576.92
- IC50 [3]: 0.78 µM
- viability at 1 µM [16]: 77%
- Activity [17]: 3.79%
- Activity [18]: 15.66%
- Activity [19]: 1.56%
- IC50 [7]: 0.47 µM
- Activity [20]: 3.14%
- Activity [21]: 40.95%
- Activity [22]: 30.09%
- viability at 8 µM [23]: 50.1%
- Activity [24]: Dose-dependent effect
- viability at 4 µM [25]: 54.5%

Structure (SMILES): O=C(COc1cc(O)c2c(=O)cc(-c3ccccc3)oc2c1)Oc1c(Br)cccc1C(=O)O
- CC50 at 48 h [1]: 379 µM
- Ratio CC50/IC50 [2]: 9.31
- IC50 [3]: 40.6 µM

Structure (SMILES): COC(=O)c1cc(O)ccc1OC(=O)COc1cc(O)c2c(=O)cc(-c3ccccc3)oc2c1
- CC50 at 48 h [1]: 263 µM
- Ratio CC50/IC50 [2]: 8.94
- IC50 [3]: 29.5 µM

Structure (SMILES): COC(=O)c1cc(C)ccc1OC(=O)COc1cc(O)c2c(=O)cc(-c3ccccc3)oc2c1
- CC50 at 48 h [1]: 306 µM
- Ratio CC50/IC50 [2]: 11.93
- IC50 [3]: 25.7 µM

Structure (SMILES): O=C(COc1cc(O)c2c(=O)cc(-c3ccccc3)oc2c1)Oc1cccc(F)c1C(=O)O
- CC50 at 48 h [1]: 319 µM
- Ratio CC50/IC50 [2]: 7.91
- IC50 [3]: 40.3 µM

Structure (SMILES): COC(=O)c1ccccc1OC(=O)COc1cc(O)c2c(=O)cc(-c3ccccc3)oc2c1
- CC50 at 48 h [1]: 265 µM
- Ratio CC50/IC50 [2]: 9.28
- IC50 [3]: 28.5 µM
